From PubChem BioAssay
ARFGAP1 inh = inhibits rat ARF GTPase activating protein 1; Arfgap1-stimulated ARF1 GTP hydrolysis, GDP FP detection; AID 651572; 0.26% of 360,000 active; Q62848; inhibition, % at 16.5 µM;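 active = inhibition above a per-plate limit, mean inhibition of low control wells plus 3 SD, cut at about 25% in these data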
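Assay system: purified rat His6-Arfgap1 residues 1-136 (GAP domain); Reagent: human Δ17 ARF1 bound to GTP; Dosing: 16.5 µM single point, 1.26% DMSO; Times: GTP hydrolysis reaction 2 h at 25 °C; Signal: FP, GDP Alexa 633 tracer displaced from anti-GDP antibody, 620/688 nm; Measure: % inhibition from polarization.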
PAFAH2 inh = PAFAH2 (human) inhibition | 0.99% of 340,000 active | Q99487 | recombinant PAFAH2, FP-rhodamine activity probe, fluorescence polarization | AID 492956 | inhibition, % at 3.39 µM;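 active = inhibition above the mean over all tested compounds plus 3 SD, cut at about 30% in these data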;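 note: inhibitors block probe labeling of enzyme so polarization drops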
ASAP1 GAP inh = ASAP1 ArfGAP inhibition; ASAP1-stimulated ARF1 GTP hydrolysis, GDP FP detection; inhibition, % at 16.5 µM; 0.19% of 360,000 active; Q9ULH1; in the data active = inhibition above about 25%
pPAFAH inh = inhibitors of human plasma PAF acetylhydrolase (pPAFAH); Q13093; recombinant pPAFAH, FP-rhodamine probe fluorescence polarization; inhibition, % at 3.39 µM; 1.5% of 330,000 active;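 active = inhibition above the mean inhibition across the screen plus 3 SD, cut at about 25% in these data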;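 note: inhibitors block binding of the rhodamine activity-based probe so polarization drops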
PAFAH1B3 inh = PAFAH1B3 (human) inhibition | recombinant PAFAH1B3, FP-rhodamine probe, fluorescence polarization | inhibition, % at 3.39 µM | 0.28% of 340,000 active;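 active = inhibition above the screen-wide average of all tested compounds plus 3 SD, cut at about 25% in these data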
Target sequence (Q15102 whole entry, looked up): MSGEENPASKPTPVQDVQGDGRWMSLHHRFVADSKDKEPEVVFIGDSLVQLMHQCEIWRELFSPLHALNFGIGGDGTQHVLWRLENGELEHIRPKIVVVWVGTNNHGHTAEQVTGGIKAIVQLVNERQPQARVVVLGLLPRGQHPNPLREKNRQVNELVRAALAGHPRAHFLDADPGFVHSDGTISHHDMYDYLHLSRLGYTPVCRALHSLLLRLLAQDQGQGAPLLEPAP
PAFAH1B2 inh = PAFAH1B2 (human) inhibition; P68402; recombinant PAFAH1B2, FP-rhodamine activity probe, fluorescence polarization; inhibition, % at 3.39 µM; 1.2% of 340,000 active;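 active = inhibition above the mean of all tested compounds plus 3 SD, cut at about 24% in these data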
Target sequence (P68402 whole entry, looked up): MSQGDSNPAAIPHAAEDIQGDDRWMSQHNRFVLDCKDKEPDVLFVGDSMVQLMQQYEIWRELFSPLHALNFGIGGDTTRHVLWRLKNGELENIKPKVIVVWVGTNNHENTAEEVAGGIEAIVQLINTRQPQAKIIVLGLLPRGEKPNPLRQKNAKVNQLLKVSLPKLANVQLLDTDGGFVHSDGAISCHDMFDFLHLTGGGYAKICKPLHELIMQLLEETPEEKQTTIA
Hits are given with their value; – = inactive; · = not tested or not shown. This is a sample that favours compounds with a hit; in the whole collection about 2.8% have one here.

SMILES	ARFGAP1 inh	PAFAH2 inh	ASAP1 GAP inh	pPAFAH inh	PAFAH1B3 inh	PAFAH1B2 inh
O=C1CCCCCC(=O)[C@H](O)C[C@H](c2ccccc2)O1	–	·	–	·	·	·
COC(=O)CCCC1=CC2=CC(=O)C(C)(OC(=O)c3cccs3)C(=O)C2=CO1 (stereo unspecified)	·	·	·	43	·	·
COc1ccc(NS(=O)(=O)c2ccc(OC)c(NC(=O)CCC3CCCC3)c2)cc1	–	–	–	27	–	–
CN(CC(=O)Nc1ccc(Cl)cc1)CC(=O)N1CCc2ccccc21	–	·	–	·	·	·
O=C(CCCN1C(=O)/C(=C\c2ccccc2)SC1=S)Nc1ccc(O)cc1C(=O)O	–	–	–	–	–	64
Cc1cc(C)n(-c2ccc(C(=O)OCC(=O)Nc3ccc(Cl)c(S(=O)(=O)N(C)C)c3)cc2)n1	–	73	–	25	–	–
CCCCC1=CC2=CC(=O)C(C)(OC(=O)c3ccco3)C(=O)C2=CO1 (stereo unspecified)	·	·	·	48	·	·
COc1ccc(Br)cc1C1SCCN1S(C)(=O)=O (stereo unspecified)	–	–	–	–	–	–
CC(C)N1CC=C2C(C#N)=C(N)C(C#N)(C#N)[C@H](c3ccoc3)[C@H]2C1	·	·	·	29	·	·
Cc1ccccc1Oc1ccc2c(c1)[C@@H]1C[C@H](N(C)C(=O)c3ccco3)[C@H]([C@H](C)O)C(=O)N1CC2	–	·	–	·	·	·
CCOc1ccc(N(CC(=O)NCCSCc2ccccc2)S(C)(=O)=O)cc1	–	–	–	–	–	–
O=C(O)COc1ccccc1/C=N/NC(=O)CSc1nnc(SCc2ccc(Cl)cc2)s1	–	–	–	27	–	43
Oc1c(Br)cc(/C=N/n2c(-c3ccccc3)n[nH]c2=S)c(Br)c1O	·	·	·	88	·	·
CCCCCCCCN1C(=O)[C@@H](CC(=O)N2CCN(C(=O)OCC)CC2)C[C@@]2(C(=O)OC)C1=C[C@H](C(C)(C)C)O[C@@H]2C	–	·	–	·	·	·
COc1ccccc1CNC(=O)CN1c2cccc3cccc(c23)S1(=O)=O	–	–	–	31	–	–
Nc1ccc(O)cc1	·	·	·	38	·	·
CC(=O)N1CCN(c2ccc(NC(=O)c3ccc(F)cc3)cc2)CC1	–	–	–	·	–	–
Cn1c(=O)c2c(SCC(=O)N3CCCCC3)nc(-c3ccccc3F)nc2n(C)c1=O	–	–	–	–	–	–
CCc1ccc(S(=O)(=O)NCCc2csc(-c3ccccc3)n2)s1	–	–	–	–	–	39
Cn1cc(C(=O)Nc2ccccn2)c(=O)c2ccccc21	–	–	–	·	–	–
Cc1c(NC(=O)COC(=O)C2CC3C=CC2C3)c(=O)n(-c2ccccc2)n1C (stereo unspecified)	–	–	–	–	–	–
CCCc1nc2nc(C)c(NS(=O)(=O)c3ccc(C(C)(C)C)cc3)c(=O)n2[nH]1	–	–	–	–	–	–
O=C(O)c1[nH]c2ccc(Br)cc2c1CCN1C(=O)c2cccc([N+](=O)[O-])c2C1=O	–	–	–	–	–	53
COC(=O)c1ccncc1N	–	–	–	–	–	–
COc1cc(C(=O)ON=C2C(C)=CC(=O)C=C2C)cc(OC)c1OC	–	83	–	–	–	–
SMILES	ARFGAP1 inh	PAFAH2 inh	ASAP1 GAP inh	pPAFAH inh	PAFAH1B3 inh	PAFAH1B2 inh
O=C(OCc1c(-c2ccccc2)ncc2ccccc12)c1ccco1	–	–	–	31.6	–	–
Clc1ccccc1OCCCCn1ccnc1	–	–	–	–	–	–
O=C(COC(=O)Cc1ccc(Cl)cc1)NC1CCCC1	–	–	–	26	–	–
CC1=NOC(=O)/C1=C/c1ccc(-c2ccc(Cl)cc2)o1	·	32	·	–	–	–
CCc1cc(/C(Cc2ccccn2)=N\O)c(O)cc1O	–	–	–	–	–	–
O=C(Nc1ccccc1Oc1ccccc1)c1ccccc1F	–	–	–	28	–	–
O=C(CSc1nc2ccccc2n1-c1ccccc1)Nc1ncc(Cl)cc1Cl	–	–	–	26.6	–	–
COCCn1c(C)c(C)c(S(=O)(=O)c2ccccc2)c1N	–	59	–	–	41	41
